Measurements: ChEMBL document CHEMBL1955799, “Cyclic dipeptides exhibit potency for scavenging radicals” (Bioorg Med Chem, 2012)

Tests used:
Type in all cases: functional
[1] = Antioxidant activity assessed as hydroxyl radical scavenging activity at 2.5 mM by electron spin resonance method
In short: (§1)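 ESR spectrometry of radical signal, same settings for hydroxyl and superoxide radicals: magnetic field 335.7 ± 5 mT, power 4 mW at 9.414 GHz, modulation 100 kHz 1 × 0.079 mT, response 0.1 s, amplitude 160, sweep time 2 min, 25 °C. Activity is expressed as % inhibition of the radical signal.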

[2] = Antioxidant activity assessed as superoxide radical scavenging activity at 2.5 mM by electron spin resonance method; in short: as §1
[3] = Antioxidant activity assessed as hydroxyl radical scavenging activity by electron spin resonance method; in short: as §1
[4] = Antioxidant activity assessed as superoxide radical scavenging activity by electron spin resonance method; in short: as §1

Molecule | IC50 [3] | IC50 [4] | inhibition [1] | inhibition [2]
VITAMIN E |  |  | 37.7% | 32.3%
CC(C)C[C@@H]1NC(=O)[C@@H]2CCCN2C1=O | 1100 µM |  | 86.2% | 0%
CC(C)C[C@@H]1NC(=O)[C@H](CCC(N)=O)NC1=O |  |  | 19% | 0%
CC(C)C[C@@H]1NC(=O)[C@H](C(C)C)NC1=O |  |  | 12.3% | 0%
CC(C)C[C@@H]1NC(=O)[C@H](CC(C)C)NC1=O |  |  | 26% | 0%
CC(C)C[C@@H]1NC(=O)[C@H](Cc2ccccc2)NC1=O |  |  | 23.5% | 0%
CC(C)C[C@@H]1NC(=O)[C@H]([C@@H](C)O)NC1=O |  |  | 0% | 0%
CC(C)C[C@@H]1NC(=O)[C@H](C)NC1=O |  |  |  | 0%
CC(C)C[C@@H]1NC(=O)CNC1=O |  |  | 0% | 0%

Now from value to molecule, other results behind:

IC50 [3] | IC50 [4] | Molecule | inhibition [1] | inhibition [2]
800 µM |  | CSCC[C@@H]1NC(=O)[C@H](CC(C)C)NC1=O | 79% | 0%
1000 µM |  | CC(C)C[C@@H]1NC(=O)[C@H](CO)NC1=O | 95.2% | 0%
850 µM |  | CC(C)C[C@@H]1NC(=O)[C@H](Cc2cnc[nH]2)NC1=O | 83.9% | 0%
170 µM |  | CC(C)C[C@@H]1NC(=O)[C@H](CC(N)=O)NC1=O | 96% | 0%
1800 µM |  | CC(C)C[C@@H]1NC(=O)[C@H](Cc2c[nH]c3ccccc23)NC1=O | 66% | 0%
100 µM | 880 µM | CC(C)C[C@@H]1NC(=O)[C@H](CS)NC1=O | 88.9% | 83.3%
4 µM |  | CC(C)C[C@@H]1NC(=O)[C@H](CC(=O)O)NC1=O | 95% | 0%
80 µM |  | CC(C)C[C@@H]1NC(=O)[C@H](CCC(=O)O)NC1=O | 97.8% | 0%
160 µM |  | CC(C)C[C@@H]1NC(=O)[C@H](CCCCN)NC1=O | 96% | 0%
